The results in this text go back to ChEMBL document CHEMBL2203151, “Cytotoxic alkaloids from the whole plants of Zephyranthes candida” (J Nat Prod, 2012).

In one experiment the test system is HL-60. Briefly: Cytotoxicity against human HL60 cells after 48 hrs by MTT assay. In kind it is functional, cell-based. To be noted: HL-60, 48 h.
Experiment [1] deals with HepG2. Briefly: Cytotoxicity against human HepG2 cells after 48 hrs by MTT assay. Type of experiment: functional, cell-based. To be noted: HepG2, 48 h. (Formazan colour is commonly taken as a measure of viable cells.)
Experiment [2] concerns A549. Briefly: Cytotoxicity against human A549 cells after 48 hrs by MTT assay. Type of experiment: functional, cell-based. The following applies: A549, 48 h.
For experiment [3], the system named is HT-29. Briefly: Cytotoxicity against human HT-29 cells after 48 hrs by MTT assay. In kind it is functional, cell-based. To be noted: HT-29, 48 h.
In experiment [4] the test system is K562. Kind of experiment: Cytotoxicity against human K562 cells after 48 hrs by MTT assay. Type of experiment: functional, cell-based. The following applies: K562, 48 h.
Experiment [5] is described as follows: Cytotoxicity against human BEAS2B cells after 48 hrs by MTT assay. The following applies: BEAS-2B. Type of experiment: cell-based. The gist of the method: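 Beas-2B immortalized, non-cancerous bronchial epithelial cells grown in RPMI-1640 or DMEM with 10% FBS, 5% CO2, 37°C. Cells were seeded and allowed to adhere 12 h before compound addition, then exposed for 48 h. DMSO negative and cisplatin positive controls were included. Viability was measured by MTT absorbance at 595 nm, and IC50 was calculated by the Reed–Muench method.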

Experiment [6] in a line: Selectivity index, ratio of IC50 for human BEAS2B cells to IC50 for human HL60 cells. Type of experiment: functional.
The subject of experiment [7] is K562. Briefly: Selectivity index, ratio of IC50 for human BEAS2B cells to IC50 for human K562 cells. In kind it is functional.
Experiment [8] deals with HT-29. Briefly: Selectivity index, ratio of IC50 for human BEAS2B cells to IC50 for human HT-29 cells. Type of experiment: functional.
Experiment [9] has as its system A549. Kind of experiment: Selectivity index, ratio of IC50 for human BEAS2B cells to IC50 for human A549 cells. Type of experiment: functional.
The subject of experiment [10] is HepG2. Briefly: Selectivity index, ratio of IC50 for human BEAS2B cells to IC50 for human HepG2 cells. Type of experiment: functional.

Molecules are shown by their SMILES.

Usually IC50 stands for the midpoint of a concentration-inhibition curve. A low value points to greater potency in that assay. For `CO[C@@H]1C=C[C@@]23c4cc5c(cc4C(=O)O[C@H]2CN(C)[C@H]3C1)OCO5`, the IC50 in the experiment with HL-60, in the experiment with HepG2 [1], with A549 [2], with HT-29 [3] and in the experiment with K562 [4] was above 10 µM throughout.
With `CN1Cc2cc3c(cc2-c2ccccc21)OCO3`, the half-inhibitory concentration (IC50) in the experiment with HL-60, with HepG2 [1], in the experiment with A549 [2], in the experiment with HT-29 [3] and with K562 [4] was above 10 µM in each case.
In the case of `CCOC(=O)CCCn1c(=O)c2cc3c(cc2c2ccccc21)OCO3`, the 50% inhibitory concentration (IC50) with HL-60 is above 10 µM; in the experiment with HepG2 [1] it was above 10 µM; with A549 [2], above 10 µM; in the experiment with HT-29 [3] it was above 10 µM; in experiment [5], 36 µM; in the experiment on K562 [4], above 10 µM.
With `O=c1c2cc3c(cc2c2ccccc2n1CCc1ccccc1)OCO3`, the IC50 in the experiment with HL-60 stood at 0.81 µM; with HepG2 [1], 1.4 µM; with A549 [2], 13 µM; with HT-29 [3], 2.3 µM; in [5], 7.3 µM; in the experiment with K562 [4] it was 0.7 µM. The Ratio IC50 was 9 in [6]; 10 in the experiment with K562 [7]; 3.2 with HT-29 [8]; 0.56 with A549 [9]; 5.2 with HepG2 [10].
For the compound `CC(C)CCn1c(=O)c2cc3c(cc2c2ccccc21)OCO3`, the IC50 with HL-60, in the experiment on HepG2 [1], in the experiment with A549 [2], in the experiment with HT-29 [3] and in the experiment on K562 [4] was above 10 µM throughout.
As for `Cn1c(=O)c2cc3c(cc2c2ccccc21)OCO3`, the IC50 in the experiment on HL-60, in the experiment on HepG2 [1], in the experiment on A549 [2], in the experiment on HT-29 [3] and in the experiment with K562 [4] was above 10 µM each time.
For `COc1cc2c(c(OC)c1OC)[C@@H](OC)O[C@@H]1CC=C3CCN(C)[C@H]3[C@H]21`, the concentration for half-maximal inhibition (IC50) in the experiment with HL-60, in the experiment on HepG2 [1], with A549 [2], in the experiment with HT-29 [3] and in the experiment on K562 [4] was above 10 µM throughout.
`CCOC(=O)CCn1c(=O)c2cc3c(cc2c2ccccc21)OCO3`: the IC50 in the experiment on HL-60 was above 10 µM; in the experiment on HepG2 [1], above 10 µM; in the experiment on A549 [2], above 10 µM; in the experiment with HT-29 [3], above 10 µM; in experiment [5], above 40 µM; in the experiment on K562 [4], above 10 µM.
Regarding `CO[C@@H]1C=C[C@@]23c4cc5c(cc4C(O)[N+](C)(C[C@@H]2O)[C@H]3C1)OCO5.[Cl-]` (mixture of isomers), the half-inhibitory concentration (IC50) with HL-60 was 0.91 µM; in the experiment with HepG2 [1] it was 1.5 µM; in the experiment with A549 [2], 1.1 µM; with HT-29 [3], 1.2 µM; in experiment [5], 3.7 µM; in the experiment with K562 [4], 1 µM. Moreover, the Ratio IC50 came out at 4.1 in experiment [6]; 3.7 in the experiment on K562 [7]; 3.1 in the experiment on HT-29 [8]; 3.4 in the experiment on A549 [9]; 2.5 in the experiment on HepG2 [10].
Consider `CO[C@H]1C=C[C@@]23c4cc5c(cc4CN(C)[C@@H]2C(=O)N(C)[C@H]3C1)OCO5` (relative stereo), for which the IC50 in the experiment with HL-60, in the experiment with HepG2 [1], in the experiment with A549 [2], in the experiment with HT-29 [3] and in the experiment with K562 [4] was above 10 µM in each case.
`CO[C@@H]1C=C[C@@]23c4cc5c(cc4CN(C[C@@H]2O)[C@H]3C1)OCO5` [(+)-HAEMANTHAMINE]: the IC50 is 1.4 µM in the experiment with HL-60; 4.8 µM with HepG2 [1]; 2.5 µM in the experiment with A549 [2]; 2.1 µM with HT-29 [3]; 2.5 µM with K562 [4].
With `O[C@H]1[C@H]2c3cc4c(cc3CN3CCC(=C[C@@H]1O)[C@H]23)OCO4` [LYCORINE], the half-maximal inhibitory concentration (IC50) is 1.6 µM with HL-60; 3.7 µM with HepG2 [1]; 1.9 µM with A549 [2]; 3.2 µM in the experiment on HT-29 [3]; 4.9 µM in experiment [5]; 2.3 µM in the experiment on K562 [4].
In the case of `C/C=C/C=C/C(=O)N1C[C@H](C)NC[C@H]1C` [NIGRAGILLIN], the IC50 in the experiment on HL-60, in the experiment on HepG2 [1], with A549 [2], in the experiment on HT-29 [3] and in the experiment with K562 [4] was above 10 µM in each case.
For `CO[C@@H]1C=C[C@@]23c4cc5c(cc4CO[C@]2(O)CN(C)[C@H]3C1)OCO5` [TAZETTINE], the IC50 in the experiment with HL-60, with HepG2 [1], with A549 [2], in the experiment on HT-29 [3] and in the experiment on K562 [4] was above 10 µM throughout.
As for `c1ccc2c(c1)ncc1cc3c(cc12)OCO3` [TRISPHAERIDINE], the concentration for half-maximal inhibition (IC50) with HL-60, in the experiment with HepG2 [1], in the experiment with A549 [2], in the experiment with HT-29 [3] and with K562 [4] was above 10 µM in each case.
